From ChEMBL document CHEMBL1153830, “Treatment of a clinically relevant plant-pathogenic fungus with an agricultural azole causes cross-resistance to medical azoles and potentiates caspofungin efficacy” (2007)
Values after ≈ are worked out from the molar mass of the structure shown. Active and inactive are the calls of the source. The calls are words filed in the database; no cut-off is given here.

Experiments:
[1] = system: Colletotrichum graminicola; experiment: Fungicidal activity against tebuconazole-nonadapted wild type Colletotrichum graminicola CgM2 assessed as inhibition of radial growth rate at 23 degC in darkness; assay type: functional; details: for EC50: Colletotrichum graminicola, CgM2, read-out: ED50 (the source's name)
How it was run: (§1)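 Radial growth on solid complete medium, 23°C, darkness. Colony diameters were read at 3 and 6 days after inoculation and compared with drug-free control plates. Azoles and picoxystrobin were dissolved in 12% (wt/vol) Cremophor EL and tested at 0–2.5 μg/ml. Caspofungin, amphotericin B and nystatin were dissolved in water and tested from 0.00025 μg/ml; caspofungin plates used sucrose (10 mg/ml) in place of glucose.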

[2] = system: Colletotrichum graminicola; experiment: Fungicidal activity against tebuconazole-adapted wild type Colletotrichum graminicola CgM2 assessed as inhibition of radial growth rate at 23 degC in darkness; assay type: functional; details: for EC50: Colletotrichum graminicola, CgM2, read-out: ED50 (the source's name); how it was run: as §1
[3] = system: Colletotrichum graminicola; experiment: Fungicidal activity against tebuconazole-nonadapted wild type Colletotrichum graminicola CgM2 infected in excised human skin assessed as inhibition of invasive colonized hyphal growth at hypodermis at ED90 after 4 days by Uvitex-2B staining-based fluorescence microscopy; assay type: functional, organism-based
How it was run: (§2)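 Excised human skin from reduction mammoplasty, all pieces from one donor, cut to 20 mm discs. Each disc got 15–20 prick wounds and 100 μl of 10^6 conidia/ml. Discs sat in a Franz diffusion cell at 32°C over isotonic NaCl for up to 4 days. Drug was applied at ED50, ED90 or 2× ED90, three pieces per condition. Biopsies were cryosectioned and Uvitex 2B-stained; hyphal area per section was measured by fluorescence.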

[4] = system: Colletotrichum graminicola; experiment: Fungicidal activity against tebuconazole-adapted wild type Colletotrichum graminicola CgM2 infected in excised human skin assessed as inhibition of invasive colonized hyphal growth at hypodermis at ED90 after 4 days by Uvitex-2B staining-based fluorescence microscopy; assay type: functional, organism-based; how it was run: as §2
[5] = system: Colletotrichum graminicola; experiment: Fungicidal activity against tebuconazole-nonadapted wild type Colletotrichum graminicola CgM2 infected in excised human skin assessed as inhibition of invasive colonized hyphal growth at epidermis at ED90 after 4 days by Uvitex-2B staining-based fluorescence microscopy; assay type: functional, organism-based; how it was run: as §2
[6] = system: Colletotrichum graminicola; experiment: Fungicidal activity against tebuconazole-adapted wild type Colletotrichum graminicola CgM2 infected in excised human skin assessed as inhibition of invasive colonized hyphal growth at epidermis at twofold ED90 after 4 days by Uvitex-2B staining-based fluorescence microscopy; assay type: functional, organism-based; how it was run: as §2
[7] = system: Colletotrichum graminicola; experiment: Fungicidal activity against tebuconazole-adapted wild type Colletotrichum graminicola CgM2 infected in excised human skin assessed as inhibition of invasive colonized hyphal growth at hypodermis at ED50 after 4 days by Uvitex-2B staining-based fluorescence microscopy; assay type: functional, organism-based; how it was run: as §2
[8] = system: Colletotrichum graminicola; experiment: Fungicidal activity against tebuconazole-nonadapted wild type Colletotrichum graminicola CgM2 infected in excised human skin assessed as inhibition of invasive colonized hyphal growth at epidermis at ED50 after 4 days by Uvitex-2B staining-based fluorescence microscopy; assay type: functional, organism-based; how it was run: as §2
[9] = system: Colletotrichum graminicola; experiment: Fungicidal activity against tebuconazole-nonadapted wild type Colletotrichum graminicola CgM2 infected in excised human skin assessed as inhibition of invasive colonized hyphal growth at epidermis at twofold ED90 after 4 days by Uvitex-2B staining-based fluorescence microscopy; assay type: functional, organism-based; how it was run: as §2
[10] = system: Colletotrichum graminicola; experiment: Fungicidal activity against tebuconazole-nonadapted wild type Colletotrichum graminicola CgM2 infected in excised human skin assessed as inhibition of invasive colonized hyphal growth at dermis at twofold ED90 after 4 days by Uvitex-2B staining-based fluorescence microscopy; assay type: functional, organism-based; how it was run: as §2
[11] = system: Colletotrichum graminicola; experiment: Fungicidal activity against tebuconazole-nonadapted wild type Colletotrichum graminicola CgM2 infected in excised human skin assessed as inhibition of invasive colonized hyphal growth at dermis at ED90 after 4 days by Uvitex-2B staining-based fluorescence microscopy; assay type: functional, organism-based; how it was run: as §2
[12] = system: Colletotrichum graminicola; experiment: Fungicidal activity against tebuconazole-adapted wild type Colletotrichum graminicola CgM2 infected in excised human skin assessed as inhibition of invasive colonized hyphal growth at dermis at ED90 after 4 days by Uvitex-2B staining-based fluorescence microscopy; assay type: functional, organism-based; how it was run: as §2
[13] = system: Colletotrichum graminicola; experiment: Fungicidal activity against tebuconazole-nonadapted wild type Colletotrichum graminicola CgM2 infected in excised human skin assessed as inhibition of invasive colonized hyphal growth at hypodermis at twofold ED90 after 4 days by Uvitex-2B staining-based fluorescence microscopy; assay type: functional, organism-based; how it was run: as §2
[14] = system: Colletotrichum graminicola; experiment: Fungicidal activity against tebuconazole-adapted wild type Colletotrichum graminicola CgM2 infected in excised human skin assessed as inhibition of invasive colonized hyphal growth at dermis at ED50 after 4 days by Uvitex-2B staining-based fluorescence microscopy; assay type: functional, organism-based; how it was run: as §2
[15] = system: Colletotrichum graminicola; experiment: Fungicidal activity against tebuconazole-nonadapted wild type Colletotrichum graminicola CgM2 infected in excised human skin assessed as inhibition of invasive colonized hyphal growth at hypodermis at ED50 after 4 days by Uvitex-2B staining-based fluorescence microscopy; assay type: functional, organism-based; how it was run: as §2
[16] = system: Colletotrichum graminicola; experiment: Fungicidal activity against tebuconazole-adapted wild type Colletotrichum graminicola CgM2 infected in excised human skin assessed as inhibition of invasive colonized hyphal growth at epidermis at ED50 after 4 days by Uvitex-2B staining-based fluorescence microscopy; assay type: functional, organism-based; how it was run: as §2
[17] = system: Colletotrichum graminicola; experiment: Fungicidal activity against tebuconazole-nonadapted wild type Colletotrichum graminicola CgM2 infected in excised human skin assessed as inhibition of invasive colonized hyphal growth at dermis at ED50 after 4 days by Uvitex-2B staining-based fluorescence microscopy; assay type: functional, organism-based; how it was run: as §2
[18] = system: Colletotrichum graminicola; experiment: Fungicidal activity against tebuconazole-adapted wild type Colletotrichum graminicola CgM2 infected in excised human skin assessed as inhibition of invasive colonized hyphal growth at dermis at twofold ED90 after 4 days by Uvitex-2B staining-based fluorescence microscopy; assay type: functional, organism-based; how it was run: as §2
[19] = system: Colletotrichum graminicola; experiment: Fungicidal activity against tebuconazole-adapted wild type Colletotrichum graminicola CgM2 infected in excised human skin assessed as inhibition of invasive colonized hyphal growth at hypodermis at twofold ED90 after 4 days by Uvitex-2B staining-based fluorescence microscopy; assay type: functional, organism-based; how it was run: as §2
[20] = system: Colletotrichum graminicola; experiment: Fungicidal activity against tebuconazole-adapted wild type Colletotrichum graminicola CgM2 infected in excised human skin assessed as inhibition of invasive colonized hyphal growth at epidermis at ED90 after 4 days by Uvitex-2B staining-based fluorescence microscopy; assay type: functional, organism-based; how it was run: as §2
[21] = system: Colletotrichum graminicola; experiment: Ratio of ED90 for tebuconazole-adapted wild type Colletotrichum graminicola CgM2 to ED90 for tebuconazole-nonadapted wild type Colletotrichum graminicola CgM2; assay type: functional
How it was run: (§3)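 Values came from logit transformation and linear regression, with confidence intervals at α = 0.05. Ratios compare tebuconazole-adapted with nonadapted CgM2.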

[22] = system: Colletotrichum graminicola; experiment: Ratio of ED50 for tebuconazole-adapted wild type Colletotrichum graminicola CgM2 to ED50 for tebuconazole-nonadapted wild type Colletotrichum graminicola CgM2; assay type: functional; how it was run: as §3
[23] = system: Colletotrichum graminicola; experiment: Fungicidal activity against compound-nonadapted wild type Colletotrichum graminicola CgM2 assessed as inhibition of radial growth rate at 30 ppm at 23 degC in darkness after 7 days; assay type: functional, organism-based
How it was run: (§4)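 Isolate CgM2: 1 × 10^6 conidia grown in 50 ml liquid complete medium (CM), 7 days in darkness at 23°C. Adapted lines were passed through tebuconazole at 1, 5 and 20 μg/ml, then kept on CM plates containing 5 and 8 μg/ml (4 weeks each) and finally 30 μg/ml. Radial growth on CM plates was compared with that of the nonadapted strain.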

[24] = system: Colletotrichum graminicola; experiment: Fungicidal activity against compound-adapted wild type Colletotrichum graminicola CgM2 assessed as inhibition of radial growth rate at 30 ppm at 23 degC in darkness after 7 days; assay type: functional, organism-based; how it was run: as §4

Row | Compound | ED90 [1] [µg/mL] | EC50 [1] [µg/mL] | ED90 [2] [µg/mL] | EC50 [2] [µg/mL] | also measured
1 | CCC(C)(C)c1ccc(CC(C)CN2C[C@@H](C)O[C@@H](C)C2)cc1 (stereo partly specified) [AMOROLFINE] | 0.347 (≈ 1.09 µM) | 0.03 (≈ 0.0945 µM) | 0.36 (≈ 1.13 µM) | 0.023 (≈ 0.0724 µM) | 
2 | C[C@@H]1[C@H](O)[C@@H](C)/C=C/C=C/C=C/C=C/C=C/C=C/C=C/[C@H](O[C@@H]2O[C@H](C)[C@@H](O)[C@H](N)[C@@H]2O)C[C@@H]2O[C@](O)(C[C@@H](O)C[C@@H](O)[C@H](O)CC[C@@H](O)C[C@@H](O)CC(=O)O[C@H]1C)C[C@H](O)[C@H]2C(=O)O [AMPHOTERICIN B] | 2.147 (≈ 2.32 µM) | 0.03 (≈ 0.0325 µM) | 0.873 (≈ 0.945 µM) | 0.007 (≈ 0.00758 µM) | 
3 | c1ccc(-c2ccc(C(c3ccccc3)n3ccnc3)cc2)cc1 (stereo unspecified) [BIFONAZOLE] | 1.958 (≈ 6.31 µM) | 0.148 (≈ 0.477 µM) | 4.892 (≈ 15.8 µM) | 0.33 (≈ 1.06 µM) | Activity [3]: Active; Activity [4]: inactive; Activity [5]: Active; Activity [6]: inactive; Activity [7]: inactive; Activity [8]: Active; Activity [9]: Active; Activity [10]: Active; Activity [11]: Active; Activity [12]: inactive; Activity [13]: Active; Activity [14]: inactive; Activity [15]: Active; Activity [16]: inactive; Activity [17]: Active; Activity [18]: inactive; Activity [19]: inactive; Activity [20]: inactive
4 | Cc1cc(C2CCCCC2)n(O)c(=O)c1.NCCO [CICLOPIROX OLAMINE] | 64.842 | 9.83 | 54.616 | 3.67 | 
5 | Clc1ccccc1C(c1ccccc1)(c1ccccc1)n1ccnc1 [CLOTRIMAZOLE] | 2.44 (≈ 7.08 µM) | 0.128 (≈ 0.371 µM) | 6.485 (≈ 18.8 µM) | 0.145 (≈ 0.42 µM) | 
6 | COC1=CC(=O)C[C@@H](C)[C@]12Oc1c(Cl)c(OC)cc(OC)c1C2=O [GRISEOFULVIN] | 5.503 (≈ 15.6 µM) | 0.607 (≈ 1.72 µM) | 5.839 (≈ 16.6 µM) | 0.051 (≈ 0.145 µM) | 
7 | CCC(C)n1ncn(-c2ccc(N3CCN(c4ccc(OCC5COC(Cn6cncn6)(c6ccc(Cl)cc6Cl)O5)cc4)CC3)cc2)c1=O (stereo unspecified) [ITRACONAZOLE] | 1.351 (≈ 1.91 µM) | 0.007 (≈ 0.00992 µM) | 8.848 (≈ 12.5 µM) | 0.014 (≈ 0.0198 µM) | 
8 | CC(=O)N1CCN(c2ccc(OCC3COC(Cn4ccnc4)(c4ccc(Cl)cc4Cl)O3)cc2)CC1 (stereo unspecified) [KETOCONAZOLE] | 1.492 (≈ 2.81 µM) | 0.115 (≈ 0.216 µM) | 12.419 (≈ 23.4 µM) | 0.552 (≈ 1.04 µM) | 
9 | Clc1ccc(COC(Cn2ccnc2)c2ccc(Cl)cc2Cl)c(Cl)c1 (stereo unspecified) [MICONAZOLE] | 1.327 (≈ 3.19 µM) | 0.028 (≈ 0.0673 µM) | 4.386 (≈ 10.5 µM) | 0.048 (≈ 0.115 µM) | 
10 | CO/C=C(/C(=O)OC)c1ccccc1COc1cccc(C(F)(F)F)n1 [PICOXYSTROBIN] | 0.148 (≈ 0.403 µM) | 0.006 (≈ 0.0163 µM) | 1.041 (≈ 2.83 µM) | 0.026 (≈ 0.0708 µM) | fold change (FC) [21]: 7; fold change (FC) [22]: 4
11 | CCCN(CCOc1c(Cl)cc(Cl)cc1Cl)C(=O)n1ccnc1 [PROCHLORAZ] | 0.087 (≈ 0.231 µM) | 0.004 (≈ 0.0106 µM) | 0.72 (≈ 1.91 µM) | 0.011 (≈ 0.0292 µM) | fold change (FC) [21]: 8; fold change (FC) [22]: 2.75
12 | CC(C)(C)C(O)(CCc1ccc(Cl)cc1)Cn1cncn1 (stereo unspecified) [TEBUCONAZOLE] | 0.504 (≈ 1.64 µM) | 0.059 (≈ 0.192 µM) | 13.534 (≈ 44 µM) | 0.423 (≈ 1.37 µM) | Activity [23]: Active; Activity [24]: inactive; fold change (FC) [21]: 27; fold change (FC) [22]: 7
13 | Cc1cccc(N(C)C(=S)Oc2ccc3ccccc3c2)c1 [TOLNAFTATE] | 104.107 (≈ 339 µM) | 0.582 (≈ 1.89 µM) | 98.71 (≈ 321 µM) | 0.537 (≈ 1.75 µM) | 
14 | C[C@@H](c1ncncc1F)[C@](O)(Cn1cncn1)c1ccc(F)cc1F [VORICONAZOLE] | 0.228 (≈ 0.653 µM) | 0.018 (≈ 0.0515 µM) | 1.328 (≈ 3.8 µM) | 0.045 (≈ 0.129 µM) | 
15 | NYSTATIN | 2.41 |  | 0.896 |  | ED50 [1]: 0.03 µg/mL; ED50 [2]: 0.023 µg/mL
